Screening data from PubChem.
FID counter – counter-screen for HCV NS3 helicase inhibitors: DNA intercalator displacement | DNA fluorescent intercalator displacement, fluorescence | inhibition, % at 7.9 µM | hit rate 0.17% among 290,000 | AID 1845; in the data active = inhibition above about 37%;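 also: 0% = vehicle and 100% = reference compound; higher means more ethidium bromide displaced from hairpin DNA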
NS3 helicase inh – HCV NS3 helicase inhibition | hit rate 0.56% among 290,000 | inhibition, % at 10.9 µM | AID 1800 | NS3 helicase DNA unwinding, Cy5 molecular beacon fluorescence;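 active = inhibition above the mean of all tested compounds plus 3 SD, set per campaign, cut at about 35% in these data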;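 also: 0% = DMSO wells and 100% = thioflavine S control wells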
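Measured by: Cy5 fluorescence, 0 and 60 min reads / Assay system: NS3 helicase fragment of HCV / Control set: low DMSO, high thioflavine S at 110 µM / Times: 1 h reaction at 25 °C, ATP-initiated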
GPR7 antagonist – blocks human GPR7 receptor signaling | P48145 | GPR7-expressing cells, fluorescence antagonist assay | inhibition, % at 4.4 µM | hit rate 1.1% among 290,000 | AID 1861; in the data active = inhibition above about 16%, passing the limit was not always enough;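 also: cells stimulated with the agonist NPW; 0% = agonist with vehicle and 100% = vehicle without agonist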
Target sequence (P48145 whole entry, looked up): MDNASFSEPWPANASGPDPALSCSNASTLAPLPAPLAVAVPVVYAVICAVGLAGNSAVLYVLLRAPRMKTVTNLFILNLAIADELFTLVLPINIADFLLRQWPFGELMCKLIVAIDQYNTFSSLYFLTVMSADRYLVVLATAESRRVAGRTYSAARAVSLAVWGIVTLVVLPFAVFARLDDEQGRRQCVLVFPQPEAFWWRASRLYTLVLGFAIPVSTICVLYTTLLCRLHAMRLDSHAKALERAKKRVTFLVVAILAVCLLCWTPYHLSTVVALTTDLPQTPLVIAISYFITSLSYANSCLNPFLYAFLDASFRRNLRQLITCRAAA
core dimer inh – blocks dimerization of HCV core protein | AID 1899 | inhibition, % at 5 µM | hit rate 0.33% among 300,000 | TR-FRET GST/Flag-core106 dimerization, 1536-well;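 active = inhibition above the mean of all tested compounds plus 3 SD, set per screening campaign, cut at about 45% in these data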
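Assay system – GST-tagged and Flag-tagged HCV core protein residues 1-106 · Quantity – core106 proteins, GST 13.5 nM and Flag 17 nM · Benchmarks – unlabelled core106 and no-GST-core106 wells · Read-out basis – percent inhibition of core106 dimerization signal · Detection – time-resolved FRET, ex 340 nm, em 617 and 671 nm · Schedule – 4 h at 22.5 °C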
GRK2 aptamer HTS – inhibitors of human GRK2 displacing RNA aptamer; bead flow cytometry, FAM-aptamer displacement from GRK2; inhibition of aptamer binding, % at 10 µM; hit rate 0.59% among 330,000; P25098; AID 488847;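 active = inhibition of aptamer binding above 40%, roughly 3 SD of noise, on plates passing a quality check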;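 also: median bead fluorescence of bound FAM aptamer so fluorescent compounds give negative values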
DAGLB inh – diacylglycerol lipase beta (human) inhibition | hit rate 0.059% among 340,000 | inhibition, % at 5.17 µM | HEK293T DAGLB membrane lysate, EnzChek fluorogenic substrate | Q8NCG7; in the data active = inhibition above about 34%;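 also: 0% = enzyme with vehicle and 100% = wells lacking enzyme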
GRK2 inh confirm – confirmation of human GRK2 inhibitors displacing RNA aptamer | shares compounds with GRK2 aptamer HTS | AID 504451 | hit rate 4% among 2,000 | aptamer displacement, % at 10 µM | bead-bound GRK2, FAM-aptamer displacement, flow cytometry;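 active = aptamer displacement above 40%, near three times the noise of non-fluorescent compounds, on plates passing quality checks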;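 also: negative values mostly reflect intrinsic compound fluorescence rather than true enhancement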
Aptamer quench SP – quenches fluorescent RNA aptamer, GRK2 hit artifact; shares compounds with GRK2 aptamer HTS; 2,000 tested, under 10 active; Carboxyfluorescein RNA aptamer on beads, flow cytometry quenching; active compounds read low; fluorescence response (% of DMSO), % at 10 µM;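 active = compounds that quench the bead-bound fluorescent RNA probe, cutting fluorescence to under half of the solvent control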;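 also: counterscreen run without GRK2 so only probe quenching by compound is measured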
GRK2 CP2 – human GRK2 inhibition confirmation, cherry pick 2. shares compounds with GRK2 aptamer HTS. bead-bound GRK2, FAM-aptamer displacement, flow cytometry. inhibition of aptamer binding, % at 10 µM. 360 tested, under 10 active. AID 504782;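 active = inhibition of aptamer binding above 40%, about triple the noise seen with nonglowing compounds, on plates passing quality control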;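 also: negative values mostly come from compounds that fluoresce themselves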
FAM quench CP2 – quenches fluorescent RNA aptamer, GRK2 hit artifact. shares compounds with GRK2 aptamer HTS. carboxyfluorescein RNA aptamer beads, flow cytometry quenching; active compounds read low. fluorescence response vs DMSO, % at 10 µM. 360 tested, under 10 active. AID 588494;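 active = response vs DMSO under 50%, meaning signal dropped by over half, treated as fluorescence quencher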;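 also: labelled aptamer on streptavidin beads without GRK2 as a quench counter-screen; 100% = bead fluorescence of DMSO wells and lower means quenching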
Starred values were filed as active, the others as inactive; / = no result given. The list is not random: actives were taken first. Their share in the collection is about 2.2%.

SMILES	FID counter	NS3 helicase inh	GPR7 antagonist	core dimer inh	GRK2 aptamer HTS	DAGLB inh	GRK2 inh confirm	Aptamer quench SP	others
COc1ccc(-c2csc(Nc3ccc(S(N)(=O)=O)cc3)n2)cc1	-57.2	-11.5	-10.7	-6.3	44.0*	-0.9	/	/	GRK2 CP2=-10.8;FAM quench CP2=100.0
CCOc1cc(S(=O)(=O)N2CCN=C2Cc2ccccc2)ccc1F	-15.4	-1.9	-10.1	-6.0	44.0*	-1.2	/	/	GRK2 CP2=-6.9;FAM quench CP2=101.0
Cc1cccnc1NC(=O)CCNC(=O)c1ccccc1Cl	-6.9	14.3	-7.8	-7.5	44.0*	1.8	/	/	GRK2 CP2=11.5;FAM quench CP2=102.0
CCC1Sc2ccc(S(=O)(=O)CCC(=O)Nc3ccccc3Cl)cc2NC1=O (centres undefined)	-24.2	-3.2	15.2	-6.7	1.0	-4.7	/	/	GRK2 CP2=27.8;FAM quench CP2=98.0
CN(C)C(CNC(=O)C1CCCN(C(=O)c2ccc(Cl)cc2)C1)c1ccco1 (centres undefined)	2.3	9.7	-14.2	0.2	68.0*	0.3	-5.4	95.1
O=C(CN1C(=O)CCC1=O)Nc1nc2c(F)cc(F)cc2s1	-4.3	11.8	-14.6	-6.3	2.0	2.2	/	/
O=C(COC(=O)CCc1nc2ccccc2s1)Nc1nc(-c2ccccc2)cs1	-5.6	-5.3	-8.7	11.5	2.0	-6.3	/	/
O=C(NC1CCCCCC1)C1c2ccccc2C(=O)N1Cc1cccnc1 (centres undefined)	-17.4	-9.8	9.3	-2.3	3.0	-0.1	/	/
FC(F)(F)c1ccccc1-n1c(-c2ccco2)n[nH]c1=S	-16.3	4.2	-8.4	-16.2	1.0	-1.1	/	/
COc1ccc2ccc(O)c(CN(C)CC(=O)Nc3ccccc3C(F)(F)F)c2c1	-0.1	-15.6	-12.6	0.4	0.0	-2.3	/	/
COCCn1c(SCc2cccc([N+](=O)[O-])c2)nc2ccccc2c1=O	-20.4	3.4	7.9	-0.3	0.0	-9.3	/	/
CCCn1c(CN(C)Cc2ccccc2)nc2c1c(=O)n(C)c(=O)n2C	-19.7	-2.0	-5.1	5.3	5.0	0.8	/	/
C[n+]1c2n(c3ccccc31)N=C(c1cc(C(C)(C)C)c(O)c(C(C)(C)C)c1)CS2	14.4	-42.9	70.1*	-0.2	64.0*	3.0	-1.0	101.4
O=C(COC(=O)/C=C/c1ccco1)Nc1cc(S(=O)(=O)N2CCOCC2)ccc1Cl	/	/	/	/	59.0*	-3.1	7.9	100.7
COc1cc2cc(CCOC(=O)N3CCCCC3)oc(=O)c2cc1OC	/	/	/	/	42.0*	2.3	-1.7	97.5
Cc1cccc2c1NC(=O)C2=O	/	/	/	/	/	-0.1	/	/
O=C(COC(=O)/C=C/c1ccco1)Nc1ccccc1	-8.2	12.7	8.4	4.2	14.0	-3.0	/	/
O=C(CSc1nc2[nH]ncc2c(=O)n1-c1ccccc1Br)NCc1ccco1	-15.9	9.5	-6.2	2.9	2.0	0.2	/	/	GRK2 CP2=9.0;FAM quench CP2=99.0
CC1CN(C2CCCCC2)C(=S)N(c2ccccc2)C1=O (centres undefined)	/	/	/	/	/	2.3	/	/
CCc1cccc(C)c1NC(=O)CC1Oc2ccc(C)cc2NC1=O (centres undefined)	-20.4	-69.3	-3.4	3.0	49.0*	-0.3	/	/	GRK2 CP2=-0.5;FAM quench CP2=101.0
Cn1c(CCNC(=O)c2ccccc2)nc2cc(NC(=O)C3CCCCC3)ccc21	-7.9	-4.7	5.6	4.9	1.0	-0.5	-8.4	99.4
O=C(Nc1ccc2c(c1)Cc1ccccc1-2)c1cccnc1	-1.0	5.1	13.7	-3.7	0.0	-2.4	/	/
C/C(=N\OCc1ccccc1C#N)c1cc2ccccc2o1	-16.2	-0.2	-0.1	-2.1	47.0*	0.3	-10.7	99.6
CCOC(=O)c1c(-c2ccccc2)csc1NC(=O)C1CCCO1 (centres undefined)	-5.7	-1.3	-15.8	3.4	5.0	-14.7	/	/
O=C(CCN1C(=O)c2ccccc2C1=O)Nn1cnnc1	2.2	-15.6	2.7	-3.1	52.0*	-1.4	2.2	94.4
SMILES	FID counter	NS3 helicase inh	GPR7 antagonist	core dimer inh	GRK2 aptamer HTS	DAGLB inh	GRK2 inh confirm	Aptamer quench SP	others
COc1cc(C)c(NC(=O)COc2cccc3c2OC(C)(C)C3)cc1OC	/	/	/	/	41.0*	-2.1	/	/	GRK2 CP2=20.7;FAM quench CP2=99.0
O=C1C=C(c2cc(F)ccc2F)C[C@@H](c2ccc(F)cc2)C1	/	/	/	/	1.0	-1.1	/	/
O=C(Cn1cccc1C(=O)c1ccccc1)NCc1ccc(F)cc1	-18.1	3.7	13.9	-0.5	3.0	-1.1	/	/
COc1cc(/C=C(/NC(C)=O)C(=O)O)cc(Cl)c1OCc1ccc(Br)cc1	-31.9	20.7	0.5	2.6	80.0*	2.2	4.3	94.1
O=C(COc1ccc2ccccc2c1)Nc1ccc(Cc2ccncc2)cc1	-16.5	-7.7	-3.5	-4.0	0.0	-6.3	/	/
CCC(=O)Oc1ccc2c(C)cc(=O)oc2c1C(=O)CC	-5.7	13.5	14.6	-3.5	100.0*	/	2.8	101.2
COc1ccc(C2Nc3cccc4cccc(c34)N2)cc1Br	-7.4	18.6	-0.9	3.0	68.0*	-1.0	-7.3	99.8
CCN1CCCC1Cn1cnc2c([nH]c3cccc(Cl)c32)c1=O (centres undefined)	17.2	-14.9	5.8	-0.4	0.0	0.9	/	/
CCOc1ncccc1C(=O)Nc1cccc(Cl)c1Cl	-2.3	12.5	-0.7	-9.9	4.0	1.5	/	/
Cc1nn(-c2ccc(F)cc2)c(Cl)c1/C=C(/CC(=O)O)c1nc2ccccc2s1	/	/	/	/	/	5.7	/	/
N#Cc1nc(COc2ccccc2)oc1N1CCCC1	-13.5	-9.0	1.3	0.0	2.0	-1.3	/	/
C#CCn1c(=NC(=O)c2ccc(S(=O)(=O)N3CCc4ccccc4C3)cc2)sc2cc(S(N)(=O)=O)ccc21	-3.8	2.8	-3.7	45.6	0.0	1.3	/	/
NNC(=O)c1sc2cc(C(F)(F)F)cnc2c1-c1cccnc1	-5.0	-7.0	-2.6	-2.7	41.0*	-1.2	2.2	112.4
